According to PubChem BioAssay:
Calls of active or inactive are those of the source.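 How the source made its calls, unless noted: active means visual image review flags a hit and inhibition of aggregation exceeds 20%; inconclusive means visual hit but inhibition at or below 20%; inactive means no hit on visual image review.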

Tests used:
[1] = inhibitors of TNFa-induced NFkB p65 translocation, primary screen, imaging, HUVEC, MLSMR starter and 10KST1 sets (AID 438;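 active means inhibition above 20% together with a positive visual image hit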;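 further: compound added about 3h40 before a 20 min TNFalpha stimulation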;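 on inhibition: signal is the nuclear over cytoplasmic p65 intensity ratio per well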); settings: HUVEC TNFa-induced p65 nuclear translocation; cell count: measured here: nuclei count (cytotoxicity indicator), at 2.08 µM; inhibition: at 2 µM, stronger effect = higher value, 0% TNFa-plus-vehicle, 100% no-TNFa wells
[2] = reduction of polyQ htt aggregates in cells – imaging, exon1htt(103Q)mCFP cells, high-content imaging, primary screen (AID 483); settings: exon1htt(103Q)mCFP cell line, aggregate imaging, at 2 µM; inhibition of aggregation: stronger effect = higher value; nuclei count: measured here: cell count, toxicity;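 further: compound exposure lasted 3 days before fixation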;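 on nuclei count: percent of the per-plate median nuclei count of sample wells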
[3] = endothelial E-selectin expression blockers – imaging, HUVEC, immunofluorescence, MLSMR starter and 10KST1 sets, primary screen (AID 487;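 active means visually confirmed hit in the image check and inhibition above 20%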;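 on inhibition: signal is fraction of cell area covered by stained E-selectin grains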;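 on nuclei count: 100% = median nuclei count of all wells on the same plate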); settings: HUVEC TNFalpha-induced E-selectin immunofluorescence imaging, at 2 µM; inhibition: stronger effect = higher value; nuclei count: measured here: cell number, toxicity
[4] = target: Voltage-gated potassium channel subunit beta-2 (Rattus norvegicus) (UniProt P62483); assay: inhibitors of rat Kvbeta2 reductase activity – biochemical, NADPH fluorescence, primary screen (AID 622;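 active means fluorescence slope higher than the sample average by over 3 SD, cut at about -0.22 in these data, passing the limit was not always enough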;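 further: slope of raw intensity against log time taken from 70 to 1610 s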); settings: recombinant KvBeta, 4-cyanobenzaldehyde reduction, at 10 µM, stronger effect = higher value
Voltage-gated potassium channel subunit beta-2 (Rattus norvegicus), sequence (P62483 whole entry, looked up): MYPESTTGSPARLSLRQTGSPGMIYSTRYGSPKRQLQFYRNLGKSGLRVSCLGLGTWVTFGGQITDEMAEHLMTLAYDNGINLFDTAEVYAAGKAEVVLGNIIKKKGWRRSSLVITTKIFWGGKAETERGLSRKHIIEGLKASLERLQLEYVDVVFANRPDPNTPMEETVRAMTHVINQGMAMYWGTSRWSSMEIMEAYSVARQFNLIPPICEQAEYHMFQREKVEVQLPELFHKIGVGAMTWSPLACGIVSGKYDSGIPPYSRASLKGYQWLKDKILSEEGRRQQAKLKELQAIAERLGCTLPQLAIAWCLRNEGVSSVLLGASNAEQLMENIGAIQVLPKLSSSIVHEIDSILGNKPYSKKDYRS

[5] = target: Voltage-gated potassium channel subunit beta-2 (Rattus norvegicus) (UniProt P62483); assay: enhancers of rat Kvbeta2 NADPH turnover – biochemical, NADPH fluorescence, primary screen (AID 623;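 active means NADPH fluorescence slope more negative than the mean of all samples by about 3 SD, 99.7% confidence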;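 further: fluorescence intensity change per second fitted from 20 to 320 s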); settings: Recombinant KvBeta, NADPH fluorescence decrease slope, 10 min; at 10 µM; stronger effect = lower value
[6] = target: Muscarinic acetylcholine receptor M4 (Homo sapiens) (UniProt P08173); assay: M4-linked GIRK flux change, two-sided – cell-based, HEK293 M4/GIRK, thallium flux, BTC-AM, M4 allosteric agonist project, primary screen (AID 625;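 active means fluorescence slope after compound addition differing from the mean of all tested samples at 99.7% confidence, mostly higher but some lower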;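 further: thallium influx through GIRK channels coupled to M4 in HEK293 cells with BTC-AM dye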); settings: at 10 µM, actives lie on both sides
Muscarinic acetylcholine receptor M4 (Homo sapiens), sequence (P08173 whole entry, looked up): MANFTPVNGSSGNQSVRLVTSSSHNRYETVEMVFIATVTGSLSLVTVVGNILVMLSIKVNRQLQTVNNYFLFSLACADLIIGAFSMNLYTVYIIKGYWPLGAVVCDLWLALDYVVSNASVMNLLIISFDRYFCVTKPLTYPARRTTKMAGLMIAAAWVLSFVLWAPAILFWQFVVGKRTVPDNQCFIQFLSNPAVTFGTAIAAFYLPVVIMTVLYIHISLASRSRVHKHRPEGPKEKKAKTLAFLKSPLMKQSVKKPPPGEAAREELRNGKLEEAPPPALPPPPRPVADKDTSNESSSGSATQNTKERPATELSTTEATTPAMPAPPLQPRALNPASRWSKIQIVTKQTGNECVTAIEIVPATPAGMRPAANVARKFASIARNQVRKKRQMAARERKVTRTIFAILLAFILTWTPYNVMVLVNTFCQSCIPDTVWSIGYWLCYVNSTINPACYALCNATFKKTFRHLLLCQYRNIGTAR
Summary of the method: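 Material: M4/GIRK1/GIRK2 stable HEK293 cell line. Medium: pH 7.3 thallium assay buffer. Dosing: single compound concentration, 10 µM final. Schedule: 1 h dye loading, 2 min kinetic read. Measured by: kinetic fluorescence with BTC-AM dye. Read-out: post-addition slope, 15–24 s, of baseline-normalized fluorescence. Benchmarks: carbachol and DMSO controls.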

[7] = blockers of RIG-like receptor reporter activation – cell-based, Sendai virus stimulus, luciferase, 10K MLSCN set, TLR/RLR signaling modifier project, primary screen (AID 602276;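 active means inhibition at or above 50% at 10 µM; inactive means inhibition below 50%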;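 further: firefly luciferase from ISG56 promoter only with Renilla not read in this screen; 0% = Sendai virus plus DMSO and 100% = medium plus DMSO without virus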); settings: HEK293 RL24 IRF3 luciferase reporter, at 10 µM, stronger effect = higher value
[8] = TLR3 IRF3 reporter activation blockers – cell-based, poly I:C stimulus, luciferase, 10K MLSCN set, primary screen (AID 602277;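 active means inhibition of the reporter signal at or above 50%; inactive means inhibition below 50%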); settings: HEK293-TLR3 RL24 IRF3 luciferase reporter, at 10 µM, stronger effect = higher value

| Structure (SMILES) | cell count [1] | inhibition [1] | inhibition of aggregation [2] | nuclei count [2] [%] | inhibition [3] | nuclei count [3] [%] | fluorescence slope [4] | NADPH fluorescence slope [5] | fluorescence slope [6] | inhibition [7] | inhibition [8] |
| --- | --- | --- | --- | --- | --- | --- | --- | --- | --- | --- | --- |
| C=CCC(Nc1ccco1)c1ccccc1 (stereo not drawn) | 393 | 2.5% (inactive) | 3.4% (inactive) | 112 | -17.9% (inactive) | 114 | -0.498 (inactive) | -2.9e-05 (inactive) | 0.00454 (inactive) | 19% (inactive) | 19.6% (inactive) |
| CN1CCCC(OC(=O)COc2ccc(Br)cc2)C1 (stereo not drawn) | 430 | -3.5% (inactive) | 2.1% (inactive) | 97 | -63.5% (inactive) | 87.2 | -0.489 (inactive) | 0.000124 (inactive) | 0.0054 (inactive) | -9.52% (inactive) | -1.12% (inactive) |
| Cc1ccc(SCCC(=O)N(C)C)cc1 | 637 | -8.6% (inactive) | 10.5% (inactive) | 89.8 | -143% (inactive) | 103 | -0.459 (inactive) | -2.6e-05 (inactive) | 0.00561 (inactive) | -10.8% (inactive) | -52.8% (inactive) |
| CC(=O)Nc1ccn(-c2ccccc2)n1 | 595 | 1.8% (inactive) | -0.5% (inactive) | 108 | -113% (inactive) | 136 | -0.584 (inactive) | -9.6e-06 (inactive) | 0.00818 (inactive) | -39.2% (inactive) | -34.3% (inactive) |
| CCOC(=O)c1ccc(-c2c(C(=O)OCC)oc3cc(O)c(CC)cc3c2=O)o1 | 676 | 6.9% (inactive) | 10.3% (inactive) | 104 | -22.1% (inactive) | 100 | -0.602 (inactive) | -2.5e-05 (inactive) | 0.00385 (inactive) | 15.3% (inactive) | 7.61% (inactive) |
| c1ccc(-c2cc3c(nn2)CCc2nonc2-3)cc1 | 339 | 2.4% (inactive) | 19.1% (inactive) | 100 | -9.2% (inactive) | 111 | -0.543 (inactive) | -0.00017 (inactive) | 0.00417 (inactive) | -15.2% (inactive) | -31.9% (inactive) |
| CSc1nc(NC(C)(C)C)nc(Oc2ccc(=O)[nH]n2)n1 | 356 | -6.2% (inactive) | 10.5% (inactive) | 86.5 | -29.6% (inactive) | 107 | -0.594 (inactive) | 1.9e-06 (inactive) | 0.0039 (inactive) | 12.8% (inactive) | 11.8% (inactive) |
| O=C(NCC1COCCO1)C1CCN(S(=O)(=O)c2ccccc2)CC1 (stereo not drawn) | 621 | -9.6% (inactive) | -7.6% (inactive) | 111 | -28.6% (inactive) | 112 | -0.557 (inactive) | 3.3e-05 (inactive) | 0.0061 (inactive) | 12% (inactive) | 0.992% (inactive) |
